Measured values collected from several papers.
Protocols differ between the studies behind these lines.
Cell line: HCT-116
Effect on: cell growth or viability

SMILES | method | tested at | time | measurement | value
COc1cc2c(OC)nc3c4cc5c(cc4cc(OCCCN4CCCC4)c3c2cc1OC)OCO5 | MTT | – | 72 h | GI50 | 2400 nM
COc1ccc(C(=O)/C=C/c2ccccc2Br)cc1S(N)(=O)=O | SRB | 10 µM | – | inhibition | 197%
COc1cc2c(OC)nc3c4cc5c(cc4cc(OCCN(C)C)c3c2cc1OC)OCO5 | MTT | – | 72 h | GI50 | > 100000 nM
COc1ccc(NC(=O)c2c(Nc3ccccc3)sc(C(=O)NN=Cc3cc(OC)c(OC)c(OC)c3)c2NC(C)=O)cc1 | SRB | 0.1 µM | 48 h | viability | 86.1%
COc1ccc(C(=O)/C=C/c2cccc3ccccc23)cc1S(N)(=O)=O | SRB | – | 48 h | GI50 | 1300 nM
COc1cc2c(OC)nc3c4cc5c(cc4cc(OCCCN4CC=CC4)c3c2cc1OC)OCO5 | MTT | – | 72 h | GI50 | 1300 nM
COc1ccc(NC(=O)c2c(Nc3ccccc3)sc(C#N)c2NC(=O)CNc2ccc(Cl)cc2)cc1 | SRB | 0.1 µM | 48 h | viability | 72%
Cc1cc(C)n(C(=S)[S][Au][PH](CCCCCC[PH]([Au][S]C(=S)n2nc(C)cc2C)(c2ccccc2)c2ccccc2)(c2ccccc2)c2ccccc2)n1 | – | – | – | GI50 | 380 nM
COc1ccccc1/C=C/C(=O)c1ccc(OC)c(S(N)(=O)=O)c1 | SRB | – | 48 h | GI50 | 2500 nM
COc1cc(/C=N/n2c(C)nc3ccc(C)cc3c2=O)cc([N+](=O)[O-])c1O | LDH | 200 µg/mL | 24 h | viability | 90%
COc1cc(CNC(=O)C[C@H](C)CCC=C(C)C)ccc1OCc1cn(-c2ccc(Cl)cc2)nn1 | SRB | 10 µM | – | inhibition | 41%
COc1ccc(NC(=O)c2c(Nc3ccccc3)sc(C#N)c2NC(=O)CNc2ccc(OC)c(OC)c2)cc1 | SRB | 0.1 µM | 48 h | viability | 76%
COc1cc(NCC(=O)Nn2c(C)nc3ccc(Cl)cc3c2=O)cc(OC)c1OC | LDH | 200 µg/mL | 24 h | viability | 54.5%
COc1ccc(C(=O)/C=C/c2cccnc2)cc1S(N)(=O)=O | SRB | – | 48 h | GI50 | 3200 nM
COc1ccc(NCC(=O)Nc2c(C#N)sc(Nc3ccccc3)c2C(=O)Nc2ccc(OC)cc2)cc1 | SRB | 1 µM | 48 h | viability | 70.2%
COc1ccc(C(=O)/C=C/c2ccc(Cl)c(Cl)c2)cc1S(N)(=O)=O | SRB | 10 µM | – | inhibition | 196%
COc1ccc(NC(=O)c2c(Nc3ccccc3)sc(C(=O)NN=Cc3ccc(Cl)cc3)c2NC(C)=O)cc1 | SRB | 1 µM | 48 h | viability | 74.2%
Cc1nc2ccc(Cl)cc2c(=O)n1NC(=O)CCl | LDH | 200 µg/mL | 24 h | viability | 89%
